Experimental findings from ChEMBL document CHEMBL1154121, “alpha-Substituted norstatines as the transition-state mimic in inhibitors of multiple digestive vacuole malaria aspartic proteases” (Bioorg Med Chem, 2009) are described below.

For assay [1], the target named is T1, Cathepsin D (Homo sapiens, UniProt P07339). As to the kind of experiment: Ratio of compound Ki to KNI-10006 Ki for human liver cathepsin D.
Assay [2] can be described thus: Inhibition of Plasmodium falciparum plasmepsin-4. An outline of the steps: (§1)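 Self-activated in 0.1 M sodium acetate pH 4.5, 37 °C, 5 min. Chromogenic substrate hydrolysis followed spectrophotometrically; Michaelis-Menten curves at ≥5 substrate levels with no inhibitor and two inhibitor concentrations, fitted together for Ki.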
For the next assay, the target named is Protease (Human immunodeficiency virus 1, UniProt Q9YQ12). Kind of assay: Inhibition of HIV1 protease. In short, it runs like this: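 Recombinant HIV-1 protease expressed in E. coli; Ki from fluorometric assay, two independent measurements; a reference inhibitor included to check variability, standard deviation ±50% of mean.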
For assay [3], the system named is Human immunodeficiency virus 1. Kind of assay: Antiviral activity against HIV1 replication in infected cells. Type of assay: functional, organism-based.
A further assay concerns the target Plasmepsin II (Plasmodium falciparum, UniProt P46925). As to the kind of experiment: Inhibition of Plasmodium falciparum plasmepsin-2 expressed in Escherichia coli BL21 (DE3) by spectrophotometric assay with chromogenic substrate.
The nature of assay [4]: Inhibition of Plasmodium malariae plasmepsin-4 expressed in Escherichia coli BL21 (DE3) by spectrophotometric assay with chromogenic substrate.
Assay [5] can be described thus: Inhibition of Plasmodium falciparum plasmepsin-4 expressed in Escherichia coli BL21 (DE3) by spectrophotometric assay with chromogenic substrate.
In another assay the target is Aspartic protease PM4 (Plasmodium vivax, UniProt O60989). Kind of assay: Inhibition of Plasmodium vivax plasmepsin-4 expressed in Escherichia coli BL21 (DE3) by spectrophotometric assay with chromogenic substrate.
The nature of assay [6]: Inhibition of Plasmodium ovale plasmepsin-4 expressed in Escherichia coli BL21 (DE3) by spectrophotometric assay with chromogenic substrate.
Assay [7] concerns the target Beta-secretase 1 (Homo sapiens) (UniProt P56817). Kind of assay: Inhibition of human BACE1 at < 10 uM.
Assay [8] deals with T1, Cathepsin D. As to the kind of experiment: Inhibition of human liver cathepsin D. In short, it runs like this: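 Human liver cathepsin D activated 20 min at 37 °C in 100 mM sodium acetate pH 4.5, 10% glycerol, 0.01% Tween 20. Inhibitor serially diluted in DMSO (1% final) added before 3 µM DABCYL-Glu-Arg-Nle-Phe-Leu-Ser-Phe-Pro-EDANS; fluorescence increase read over 10 min. IC50 from Langmuir isotherm assuming competitive inhibition, converted to Ki via IC50/(1+[S]/Km); top concentration limited to 10.0 µM by inhibitor fluorescence.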

Assay [9] can be described thus: Selectivity ratio of Ki for human liver cathepsin D to Ki for Plasmodium falciparum plasmepsin-2 expressed in Escherichia coli BL21 (DE3).
Assay [10] concerns Human immunodeficiency virus 1. Kind of assay: Antiviral activity against HIV1 3B infected in human MT4 cells. The following applies: Human immunodeficiency virus 1, 3B. It counts as functional, organism-based.
The target of a further assay is Plasmepsin III (Plasmodium falciparum, UniProt Q9Y006). As to the kind of experiment: Inhibition of Plasmodium falciparum histo-aspartyl protease.
The target in another assay is Plasmepsin I (Plasmodium falciparum, UniProt P39898). As to the kind of experiment: Inhibition of Plasmodium falciparum plasmepsin-1.
The subject of the next assay is Plasmodium falciparum. Kind of assay: Antiplasmodial activity against Plasmodium falciparum infected in erythrocyte culture. Type of assay: functional, organism-based.
Assay [11] in a line: Inhibition of Plasmodium malariae plasmepsin-4. An outline of the steps: as §1

Each structure is given as a SMILES string. Active and inactive are the calls of the source. The calls are words filed in the database; no cut-off is given here.

Broadly, the Ki is the equilibrium dissociation constant of an inhibitor or competing ligand from its target. Read a high Ki as a looser hold on the target. The EC50 is the concentration giving half of the maximal effect. Higher therefore signals a need for much substance. Usually IC50 stands for the midpoint of a concentration-inhibition curve. The low end stands for greater potency in that assay, the high end for weaker potency in that assay.

Sequence of Protease (Q9YQ12 whole entry): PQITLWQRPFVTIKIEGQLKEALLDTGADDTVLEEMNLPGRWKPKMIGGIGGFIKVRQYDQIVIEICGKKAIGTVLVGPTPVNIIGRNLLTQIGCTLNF
T1 sequence (P07339 65-162 limits assumed): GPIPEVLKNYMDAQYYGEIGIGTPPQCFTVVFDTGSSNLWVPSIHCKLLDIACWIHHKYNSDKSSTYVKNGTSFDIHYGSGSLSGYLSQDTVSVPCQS
T1 sequence (P07339 169-412 limits assumed): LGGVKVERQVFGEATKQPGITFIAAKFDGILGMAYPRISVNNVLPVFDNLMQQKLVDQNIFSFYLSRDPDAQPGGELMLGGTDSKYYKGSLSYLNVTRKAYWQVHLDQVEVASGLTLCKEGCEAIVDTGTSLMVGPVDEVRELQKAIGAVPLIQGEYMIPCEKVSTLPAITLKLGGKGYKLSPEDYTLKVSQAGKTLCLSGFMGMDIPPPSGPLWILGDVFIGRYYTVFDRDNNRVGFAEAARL
Sequence of Beta-secretase 1 (Homo sapiens) (P56817 whole entry): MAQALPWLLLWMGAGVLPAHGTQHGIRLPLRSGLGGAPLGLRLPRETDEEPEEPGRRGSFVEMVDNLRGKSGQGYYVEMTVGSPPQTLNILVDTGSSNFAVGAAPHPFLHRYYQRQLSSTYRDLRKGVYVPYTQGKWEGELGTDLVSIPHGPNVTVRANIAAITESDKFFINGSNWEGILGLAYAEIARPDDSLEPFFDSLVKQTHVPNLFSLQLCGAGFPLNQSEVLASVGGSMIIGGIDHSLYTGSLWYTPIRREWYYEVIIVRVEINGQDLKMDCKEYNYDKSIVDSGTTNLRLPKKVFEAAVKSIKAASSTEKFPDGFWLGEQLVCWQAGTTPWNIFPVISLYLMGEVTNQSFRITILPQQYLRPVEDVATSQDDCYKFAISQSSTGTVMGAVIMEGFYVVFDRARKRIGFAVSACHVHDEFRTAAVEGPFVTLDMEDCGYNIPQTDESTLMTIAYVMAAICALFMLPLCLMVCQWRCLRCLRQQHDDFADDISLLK
Sequence of Plasmepsin II (P46925 whole entry): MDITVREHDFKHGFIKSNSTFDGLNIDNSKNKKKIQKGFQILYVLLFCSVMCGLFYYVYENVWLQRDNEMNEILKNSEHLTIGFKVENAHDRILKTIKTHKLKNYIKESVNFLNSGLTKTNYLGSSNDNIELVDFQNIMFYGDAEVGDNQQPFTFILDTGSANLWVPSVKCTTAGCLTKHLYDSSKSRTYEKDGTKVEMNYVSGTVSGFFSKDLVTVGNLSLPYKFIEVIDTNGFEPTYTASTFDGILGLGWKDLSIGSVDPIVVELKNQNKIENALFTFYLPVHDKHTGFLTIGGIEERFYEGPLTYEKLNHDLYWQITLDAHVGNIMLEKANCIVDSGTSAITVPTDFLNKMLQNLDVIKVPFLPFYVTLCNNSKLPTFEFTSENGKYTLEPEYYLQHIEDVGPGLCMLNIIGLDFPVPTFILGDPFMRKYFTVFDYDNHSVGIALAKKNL
Sequence of Aspartic protease PM4 (O60989 whole entry): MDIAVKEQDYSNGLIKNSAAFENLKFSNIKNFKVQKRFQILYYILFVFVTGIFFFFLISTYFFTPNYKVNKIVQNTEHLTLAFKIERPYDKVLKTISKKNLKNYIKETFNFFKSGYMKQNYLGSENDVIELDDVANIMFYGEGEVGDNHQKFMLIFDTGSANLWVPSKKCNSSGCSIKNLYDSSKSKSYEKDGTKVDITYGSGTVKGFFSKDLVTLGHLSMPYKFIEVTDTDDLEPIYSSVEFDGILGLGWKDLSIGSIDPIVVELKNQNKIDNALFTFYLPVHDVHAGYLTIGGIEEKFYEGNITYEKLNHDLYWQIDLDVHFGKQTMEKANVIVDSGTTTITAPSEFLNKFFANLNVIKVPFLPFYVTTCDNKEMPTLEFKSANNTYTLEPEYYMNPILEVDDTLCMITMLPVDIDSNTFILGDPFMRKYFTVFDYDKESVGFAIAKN
Sequence of Plasmepsin I (P39898 whole entry): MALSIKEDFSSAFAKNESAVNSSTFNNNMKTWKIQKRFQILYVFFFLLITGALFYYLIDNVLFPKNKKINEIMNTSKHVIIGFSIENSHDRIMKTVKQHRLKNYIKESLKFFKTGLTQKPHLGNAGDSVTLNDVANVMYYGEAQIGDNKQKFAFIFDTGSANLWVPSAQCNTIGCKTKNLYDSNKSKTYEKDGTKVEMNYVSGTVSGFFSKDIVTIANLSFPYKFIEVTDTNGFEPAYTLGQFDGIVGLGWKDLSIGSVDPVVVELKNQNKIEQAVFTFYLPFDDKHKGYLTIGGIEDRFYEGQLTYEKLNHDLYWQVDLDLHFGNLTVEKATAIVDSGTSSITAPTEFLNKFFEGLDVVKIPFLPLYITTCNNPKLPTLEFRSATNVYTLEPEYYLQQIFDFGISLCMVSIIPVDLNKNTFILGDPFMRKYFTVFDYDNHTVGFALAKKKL
Sequence of Plasmepsin III (Q9Y006 whole entry): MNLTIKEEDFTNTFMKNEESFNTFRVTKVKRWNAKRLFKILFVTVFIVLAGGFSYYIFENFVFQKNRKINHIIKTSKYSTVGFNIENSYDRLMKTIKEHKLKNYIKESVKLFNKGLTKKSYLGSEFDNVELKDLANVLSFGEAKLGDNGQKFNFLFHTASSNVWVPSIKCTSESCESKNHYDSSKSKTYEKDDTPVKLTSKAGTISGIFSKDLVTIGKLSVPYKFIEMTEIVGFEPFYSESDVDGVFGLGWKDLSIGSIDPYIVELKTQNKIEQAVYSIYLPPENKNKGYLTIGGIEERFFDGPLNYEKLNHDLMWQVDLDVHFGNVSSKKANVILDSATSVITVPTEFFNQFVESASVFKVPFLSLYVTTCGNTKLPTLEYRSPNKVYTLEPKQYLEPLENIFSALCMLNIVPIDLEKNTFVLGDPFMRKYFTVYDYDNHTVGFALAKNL

Take `Cc1cccc(C)c1OCC(=O)NCC(O)(CCc1ccccc1)C(=O)N1CCC[C@H]1C(=O)N[C@H]1c2ccccc2C[C@H]1O` (stereo in doubt; (A)-19) [listing 1 of 2 here]: at Cathepsin D [1], the Ratio Ki amounted to 5000.

In the case of `COC(=O)N[C@H](C(=O)NN(Cc1ccccc1)C[C@](O)(Cc1ccccc1)C(=O)N[C@H]1c2ccccc2C[C@H]1O)C(C)(C)C`, the inhibitory constant (Ki) in [2] was determined as 48000 nM; on Protease, 2200 nM. The molecule further had a half-maximal effective concentration (EC50) in assay [3] greater than 10000 nM.

In the case of `Cc1cccc(C)c1OCC(=O)NCC(O)(CCc1ccccc1)C(=O)N1CCC[C@H]1C(=O)N[C@H]1c2ccccc2C[C@H]1O` (stereo in doubt; (B)-19) [listing 1 of 2 here], the inhibition constant Ki is greater than 20000 nM on Plasmepsin II; 13000 nM in assay [4]; 26900 nM in assay [5]; 1300 nM at Aspartic protease PM4; 10300 nM in assay [6].

Consider `Cc1cccc(C)c1OCC(=O)NC[C@](O)(Cc1ccccc1)C(=O)N1CSC(C)(C)[C@H]1C(=O)N[C@H]1c2ccccc2C[C@H]1O`, for which the Ki on Plasmepsin II is greater than 20000 nM; in assay [4], 250 nM; in [5], 720 nM; at Aspartic protease PM4, 190 nM; at Cathepsin D [8], greater than 10000 nM; in assay [6] it was 530 nM. The outcome in assay [7] was inactive. Further, on Cathepsin D [1], the Ratio Ki is 5000.

With `Cc1cccc(C)c1OCC(=O)NC[C@@](O)(CCc1ccccc1)C(=O)N1CSC(C)(C)[C@@H]1C(=O)N[C@H]1c2ccccc2C[C@H]1O`, the inhibition constant (Ki) on Plasmepsin II was 440 nM; in assay [4] it was 1100 nM; in assay [5], 6300 nM; at Aspartic protease PM4 it was 390 nM; on Cathepsin D [8], greater than 10000 nM; in [6], 1000 nM. The figures for the Ratio Ki (in [9]; at Cathepsin D [1]) were greater than 20000 and 5000, respectively.

On to `Cc1cccc(C)c1OCC(=O)NC[C@@](O)(CCc1ccccc1)C(=O)N1CSC(C)(C)[C@H]1C(=O)N[C@H]1c2ccccc2C[C@H]1O`, for which the Ki was 1400 nM at Plasmepsin II; 7900 nM in [4]; 3100 nM in [5]; 370 nM at Aspartic protease PM4; greater than 10000 nM on Cathepsin D [8]; 4500 nM in [6]. Moreover, the EC50 in assay [10] was determined as 6400 nM. For the same molecule, the Ratio Ki at Cathepsin D [1] was 5000.

With `Cc1cccc(C)c1OCC(=O)NCC(O)(CCc1ccccc1)C(=O)N[C@@H](Cc1ccccc1)C(=O)N[C@H]1c2ccccc2C[C@H]1O` (stereo in doubt; (B)-20) [listing 1 of 2 here], the Ki at Protease is 1000 nM; on Cathepsin D [8], greater than 10000 nM.

`Cc1cccc(C)c1OCC(=O)NC[C@](O)(CCc1ccccc1)C(=O)N1CSC(C)(C)[C@@H]1C(=O)N[C@H]1c2ccccc2C[C@H]1O`: the inhibition constant (Ki) on Plasmepsin II is 7600 nM; in assay [4], 1600 nM; in assay [5] it was 10700 nM; at Aspartic protease PM4 it was 340 nM; on Cathepsin D [8], greater than 10000 nM; in [6] it was 880 nM. In addition, the Ratio Ki on Cathepsin D [1] was 5000.

On to `Cc1cccc(C)c1OCC(=O)NC[C@](O)(CCc1ccccc1)C(=O)N1CSC(C)(C)[C@H]1C(=O)N[C@H]1c2ccccc2C[C@H]1O`, for which the Ki on Plasmepsin II was 7400 nM; in assay [4], greater than 20000 nM; in assay [5] it was 5500 nM; at Aspartic protease PM4, 2200 nM; on Cathepsin D [8], greater than 10000 nM; in assay [6], 6500 nM. Further, the Ratio Ki at Cathepsin D [1] worked out at 5000.

As to `Cc1cccc(C)c1OCC(=O)NC[C@](O)(Cc1ccccc1)C(=O)N1CSC(C)(C)[C@@H]1C(=O)N[C@H]1c2ccccc2C[C@H]1O`, the inhibition constant (Ki) was 1700 nM at Plasmepsin II; 420 nM in assay [4]; 670 nM at Protease; 1700 nM in assay [5]; 120 nM at Aspartic protease PM4; greater than 10000 nM on Cathepsin D [8]. The molecule further displayed a Ki in [6] of 610 nM. Besides, in assay [7], the result was inactive. Also, the Ratio Ki at Cathepsin D [1] was 5000.

For the molecule `Cc1cccc(C)c1OCC(=O)NCC(O)(CCc1ccccc1)C(=O)N[C@@H](Cc1ccccc1)C(=O)N[C@H]1c2ccccc2C[C@H]1O` (stereo in doubt; (A)-20) [listing 1 of 2 here], the result in assay [7] was inactive. For the same molecule, the Ratio Ki on Cathepsin D [1] came out at 5000.

With `Cc1cccc(C)c1OCC(=O)NC[C@@](O)(Cc1ccccc1)C(=O)N1CSC(C)(C)[C@@H]1C(=O)N[C@H]1c2ccccc2C[C@H]1O`, the Ki at Plasmepsin II is 830 nM; in assay [4] it was 210 nM; in assay [5], 1700 nM; at Aspartic protease PM4, 160 nM; at Cathepsin D [8], greater than 10000 nM; in assay [6], 1300 nM. Also, the result in assay [7] was inactive. Besides, at Cathepsin D [1], the Ratio Ki worked out at 5000.

On to `Cc1cccc(C)c1OCC(=O)NCC(O)(CCc1ccccc1)C(=O)N1CCC[C@H]1C(=O)N[C@H]1c2ccccc2C[C@H]1O` (stereo in doubt; (A)-19) [listing 2 of 2 here], for which the inhibition constant (Ki) at Plasmepsin II is greater than 20000 nM; in [4], 14500 nM; in [5], 30200 nM; at Aspartic protease PM4, 2200 nM; on Cathepsin D [8], greater than 10000 nM; in [6], 7200 nM.

As to `Cc1cccc(C)c1OCC(=O)N[C@@H](Cc1ccccc1)[C@H](O)C(=O)N1CSC(C)(C)[C@H]1C(=O)N[C@H]1c2ccccc2C[C@H]1O`, the half-maximal inhibitory concentration (IC50) in [2] was 15 nM; against Plasmepsin III, 690 nM; against Plasmepsin I it was 280 nM; in the assay with Plasmodium falciparum it was 6800 nM. In addition, in [9], the Ratio Ki is 4. The Ki at Cathepsin D [8] turned out to be 2 nM.

For `Cc1cccc(C)c1OCC(=O)NC[C@@](O)(Cc1ccccc1)C(=O)N1CSC(C)(C)[C@H]1C(=O)N[C@H]1c2ccccc2C[C@H]1O`, the Ki on Plasmepsin II is greater than 20000 nM; in assay [4], 260 nM; in assay [5], 700 nM; at Aspartic protease PM4, 160 nM; at Cathepsin D [8], greater than 10000 nM; in assay [6], 110 nM. For the same molecule, in assay [7], the outcome was inactive. In addition, at Cathepsin D [1], the Ratio Ki worked out at 5000.

Consider `Cc1cccc(C)c1OCC(=O)NCC(O)(CCc1ccccc1)C(=O)N1CCC[C@H]1C(=O)N[C@H]1c2ccccc2C[C@H]1O` (stereo in doubt; (B)-19) [listing 2 of 2 here], for which the Ratio Ki at Cathepsin D [1] was determined as 5000.

In the case of `Cc1cccc(C)c1OCC(=O)NCC(O)(CCc1ccccc1)C(=O)N[C@@H](Cc1ccccc1)C(=O)N[C@H]1c2ccccc2C[C@H]1O` (stereo in doubt; (B)-20) [listing 2 of 2 here], in assay [7], the outcome was inactive. Moreover, the Ratio Ki on Cathepsin D [1] was found to be 5000.

Turning to `Cc1ccccc1CNC(=O)[C@H]1N(C(=O)[C@@H](O)[C@H](Cc2ccccc2)NC(=O)c2cccc(O)c2C)CSC1(C)C`, the inhibition constant Ki in [11] turned out to be 110 nM. This counts as sub-micromolar.

For the molecule `Cc1cccc(C)c1OCC(=O)NCC(O)(CCc1ccccc1)C(=O)N[C@@H](Cc1ccccc1)C(=O)N[C@H]1c2ccccc2C[C@H]1O` (stereo in doubt; (A)-20) [listing 2 of 2 here], the inhibitory constant (Ki) is greater than 20000 nM in [5] and greater than 10000 nM at Cathepsin D [8].

Take `COC(=O)N[C@H](C(=O)NN(Cc1ccccc1)C[C@@](O)(Cc1ccccc1)C(=O)N[C@H]1c2ccccc2C[C@H]1O)C(C)(C)C`: the inhibition constant (Ki) turned out to be 12000 nM in assay [2] and 6 nM on Protease. In [3], the midpoint of the response, the EC50, lay at 1900 nM.
